{
  "source": "paper PMC6726529",
  "about": "(Clinical cancer research : an official journal of the …, 2019)",
  "key": {"[1]": {"tested_on": "lymphoma cell lines", "assay": "Synergy in cell viability assay by excess over bliss", "format": "cell-based", "conditions": "for synergy in combination with romidepsin: EZH2 inhibitor combined with romidepsin (Supplementary Fig S3)"}, "[2]": {"tested_on": "H3K27", "assay": "H3K27 acetylation/methylation in HEK 293T cells", "format": "cell-based", "conditions": "single agent exposure", "summary_of_the_method": "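HEK293 cells were transfected in OPTI-MEM with a human HDAC2 shRNA or scramble plasmid using Lipofectamine 3000. They were puromycin-selected and monitored for GFP by flow cytometry and fluorescence microscopy until a stable line formed. The stable HDAC2-knockdown or scramble cells were then exposed to an EZH2 inhibitor test compound, and H3K27 methylation status was assessed.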"}, "[3]": {"conditions": "mouse, in vivo; for median Cmax: ip"}, "[4]": {"tested_on": "SU-DHL-10", "assay": "Cell viability assay, single agent IC50", "format": "cell-based", "conditions": "Homo sapiens, SU-DHL10, 72 h, read-out: in vitro IC50 of romidepsin in SU-DHL-10"}, "[5]": {"conditions": "prior work, combination therapy alisertib + romidepsin; cited from earlier work"}, "[6]": {"tested_on": "B-cell lymphomas", "conditions": "phase I clinical trial; cited from earlier work"}},
  "data": [
    {"smiles": "Nc1ccc(-c2cccs2)cc1NC(=O)c1ccc2nc(N3CCNCC3)ccc2c1", "note": "[ACY957]", "values": [
      {"measurement": "synergy in combination with GSK126 (EOB)", "setting": "[1]; ACY957 combined with GSK126, 4 GC-DLBCL cell lines", "value": "synergistic"}
    ]},
    {"smiles": "COc1cc(C)[nH]c(=O)c1CNC(=O)c1c(C)n([C@H](C)C2CCN(CC(F)(F)F)CC2)c2ccccc12", "note": "[CPI-1205]", "values": [
      {"measurement": "synergy in combination with romidepsin", "setting": "[1]", "value": "demonstrated synergy"}
    ]},
    {"smiles": "CCN(c1cc(C#CCN2CCOCC2)cc(C(=O)NCc2c(C)cc(C)[nH]c2=O)c1C)[C@H]1CC[C@H](N(C)CCOC)CC1", "note": "[EPZ011989]", "values": [
      {"measurement": "synergy in combination with romidepsin", "setting": "[1]", "value": "demonstrated synergy"}
    ]},
    {"smiles": "CC[C@H](C)n1cc(C)c2c(C(=O)NCc3c(C)cc(C)[nH]c3=O)cc(-c3ccc(N4CCNCC4)nc3)cc21", "note": "[GSK126]", "values": [
      {"measurement": "status of acetylation or methylation of H3K27", "setting": "[2]", "value": "did not significantly change"},
      {"measurement": "Cmax translated to molar concentration", "setting": "[3]", "value": 3150, "unit": "nM"},
      {"measurement": "serum AUC0-last", "setting": "[3]", "value": 2828.57, "unit": "ng·h/mL"},
      {"measurement": "median Cmax", "setting": "[3]", "value": "1657.5 ± 413.6", "unit": "ng/mL"}
    ]},
    {"smiles": "C/C=C1\\NC(=O)[C@H]2CSSCC/C=C/[C@H](CC(=O)N[C@H](C(C)C)C(=O)N2)OC(=O)[C@H](C(C)C)NC1=O", "note": "[romidepsin]", "values": [
      {"measurement": "IC50", "setting": "[4]", "value": 2.59, "unit": "nM"},
      {"measurement": "Cmax translated to molar concentration", "setting": "[3]", "value": 180, "unit": "nM"},
      {"measurement": "median Cmax", "setting": "[3]", "value": "98.24 ± 62.50", "unit": "ng/mL"},
      {"measurement": "intratumor levels after combination of alisertib and romidepsin", "setting": "[5]", "value": "below the level of detection"}
    ]},
    {"smiles": "CCN(c1cc(-c2ccc(CN3CCOCC3)cc2)cc(C(=O)NCc2c(C)cc(C)[nH]c2=O)c1C)C1CCOCC1", "note": "[tazemetostat]", "values": [
      {"measurement": "overall response rate", "setting": "[6]", "value": 38, "unit": "%"}
    ]}
  ]
}
